The record followed here is ChEMBL document CHEMBL1139225, “Metabolism-based identification of a potent thrombin receptor antagonist” (J Med Chem, 2007).

The target of data set [1] is T1, Proteinase-activated receptor 1 (Homo sapiens, UniProt P25116).
T1 sequence (P25116 whole entry): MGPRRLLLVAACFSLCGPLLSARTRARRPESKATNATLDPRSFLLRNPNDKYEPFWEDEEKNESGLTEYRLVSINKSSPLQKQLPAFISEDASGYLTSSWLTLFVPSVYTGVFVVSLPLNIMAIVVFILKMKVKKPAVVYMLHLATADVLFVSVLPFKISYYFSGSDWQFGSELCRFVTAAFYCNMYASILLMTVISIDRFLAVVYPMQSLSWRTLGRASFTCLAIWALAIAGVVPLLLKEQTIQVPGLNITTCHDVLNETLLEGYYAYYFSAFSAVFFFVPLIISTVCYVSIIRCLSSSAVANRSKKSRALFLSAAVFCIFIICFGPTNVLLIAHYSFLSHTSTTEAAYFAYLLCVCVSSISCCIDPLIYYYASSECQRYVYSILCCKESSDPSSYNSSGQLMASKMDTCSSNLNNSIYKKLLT
In words: Displacement of [3H]haTRAP from PAR1 in human platelet membrane. The data set is classed as cell membranes.

Data set [2] is described as follows: AUC (0-6h) in rat at 10 mg/kg, po. The data set is classed as ADME, organism-based. Further details: time < 6 hr, dose 10 mg/kg, route oral. Particulars: plasma. The method, boiled down: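 Rat oral pharmacokinetics at 10 mg/kg dosed in 20% HPβCD. Plasma exposure was reported as AUC(0-6).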
Data set [3] is described as follows: Solubility of the compound. The data set is classed as physicochemical.
Data set [4] is described as follows: AUC (0-24h) in Sprague-Dawley rat at 300 mg/kg, po after 1 day. The data set is classed as ADME, organism-based. Further details: time < 24 hr, dose 300 mg/kg, route oral. The settings on record: plasma. The method, boiled down: (§1)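 Fed male Sprague Dawley rats, four per group, given the compound orally once daily for 10 consecutive days in 0.4% methylcellulose (100 and 300 mg/kg groups). On day 1 and day 10, plasma concentrations of parent and hydroxylated metabolites were measured at 1, 2, 4, 8, 12 and 24 h, giving AUC(0-24 h) and Cmax.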

Data set [5] is described as follows: AUC (0-24h) in Sprague-Dawley rat at 300 mg/kg, po after 10 days. The data set is classed as ADME, organism-based. Further details: time < 24 hr, dose 300 mg/kg, route oral. The settings on record: plasma. The method, boiled down:
as §1

A short description of data set [6]: Cmax in Sprague-Dawley rat at 300 mg/kg, po after 1 day. The data set is classed as ADME, organism-based. Further details: dose 300 mg/kg, route oral. Particulars: in vivo. The procedure, abridged:
as §1

The nature of data set [7]: Cmax in Sprague-Dawley rat at 300 mg/kg, po after 10 days. The data set is classed as ADME, organism-based. Further details: dose 300 mg/kg, route oral. The settings on record: in vivo. The procedure, abridged: as §1
The nature of data set [8]: AUC (0-24h) in cynomolgus monkey at 1 mg/kg, po. Further details: time < 24 hr, dose 1 mg/kg, route oral. The settings on record: plasma. The data set is classed as ADME, organism-based, Macaca fascicularis. The method, boiled down:
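Cynomolgus monkeys received a single oral dose of 1 mg/kg in 20% HPβCD. Blood levels were followed at various time points afterwards.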

Data set [9] is described as follows: AUC (0-6h) in rat after oral administration. The data set is classed as ADME, organism-based. Further details: time < 6 hr, route oral. Particulars: plasma.
In data set [10] the test system is Platelet. In words: Inhibition of haTRAP-induced platelet aggregation in cynomolgus monkey at 1 mg/kg after 6 hrs. The data set is classed as functional, organism-based. Further details: dose 1 mg/kg. The settings on record: Macaca fascicularis. The procedure, abridged:
(§2)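 Ex-vivo assay in cynomolgus monkeys. The compound was given orally as a single dose (1 mg/kg or 3 mg/kg in 20% HPβCD). Platelet aggregation induced by haTRAP was then measured in samples taken after dosing, at time points up to 24 h.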

For data set [11], the system named is Platelet. The experiment in a line: Inhibition of haTRAP-induced platelet aggregation in cynomolgus monkey at 3 mg/kg. The data set is classed as functional, organism-based. The settings on record: Macaca fascicularis. Further details: dose 3 mg/kg. The method, boiled down: as §2
Data set [12] is described as follows: Inhibition of thrombin-mediated activation of calcium transients in human CASMC. The data set is classed as functional. The method, boiled down:
(§3)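 Human coronary artery smooth muscle cells were loaded with the fluorescent calcium dye Fluo-3, and intracellular calcium was read on a fluorometric imaging plate reader. Thrombin served as the agonist in the inhibition format. For the agonist check, cells were treated with the compound alone.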

Data set [13] can be described thus: Inhibition of thrombin-stimulated [3H]thymidine incorporation in human CASMC. The data set is classed as functional. The method, boiled down:
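Human coronary artery smooth muscle cells were stimulated with thrombin. [3H]thymidine incorporation was measured, and an apparent Ki was derived.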
(In general: Dividing cells build labelled thymidine or BrdU into new DNA.)

A short description of data set [14]: Inhibition of haTRAP-induced human platelet aggregation. The data set is classed as functional, cell-based. The procedure, abridged: (§4)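 Washed platelets from healthy human donors who had been aspirin-free for 7 days were preincubated with the compound for 1 h. Aggregation was then triggered by 0.3 µM haTRAP, or by ADP for the specificity test. IC50 was derived for the haTRAP response.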

Data set [15] is described as follows: Oral absorption in cynomolgus monkey. The data set is classed as ADME, organism-based, Macaca fascicularis. The settings on record: in vivo.
Data set [16] in a line: Bioavailability in cynomolgus monkey. The data set is classed as ADME, organism-based, Macaca fascicularis. Particulars: in vivo.
A further data set deals with Cytochrome P450 2D6 (Homo sapiens, UniProt P10635). In words: Inhibition of cytochrome P450 2D6 in human liver microsomes up to 10 uM. The data set is classed as ADME, Microsome. The procedure, abridged: (§5)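 Human liver microsomes. The compound was tested at concentrations up to 10 µM for inhibition of CYP2D6, 3A4, 2C9 and 2C19.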
Sequence of Cytochrome P450 2D6 (P10635 whole entry): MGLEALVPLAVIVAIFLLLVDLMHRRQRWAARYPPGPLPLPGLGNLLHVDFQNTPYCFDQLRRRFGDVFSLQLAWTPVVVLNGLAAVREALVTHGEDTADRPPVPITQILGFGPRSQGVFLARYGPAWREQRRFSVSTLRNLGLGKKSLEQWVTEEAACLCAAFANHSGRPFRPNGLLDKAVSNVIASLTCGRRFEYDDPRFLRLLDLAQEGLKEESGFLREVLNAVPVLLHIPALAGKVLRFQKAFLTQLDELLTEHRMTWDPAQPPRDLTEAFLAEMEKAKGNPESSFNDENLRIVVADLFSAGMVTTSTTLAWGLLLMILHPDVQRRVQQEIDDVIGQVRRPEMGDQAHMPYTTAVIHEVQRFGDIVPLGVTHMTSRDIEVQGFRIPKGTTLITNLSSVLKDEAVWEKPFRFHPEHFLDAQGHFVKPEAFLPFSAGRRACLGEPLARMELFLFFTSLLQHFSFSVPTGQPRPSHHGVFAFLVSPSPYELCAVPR
(Liver microsomes are a subcellular fraction often used to study metabolism.)

Another data set deals with Cytochrome P450 3A4 (Homo sapiens, UniProt P08684). The experiment in a line: Inhibition of cytochrome P450 3A4 in human liver microsomes up to 10 uM. The data set is classed as ADME, Microsome. The procedure, abridged:
as §5

A further data set addresses Cytochrome P450 2C9 (Homo sapiens, UniProt P11712). The experiment in a line: Inhibition of cytochrome P450 2C9 in human liver microsomes up to 10 uM. The data set is classed as ADME, Microsome. The method, boiled down:
as §5

The target of a further data set is Cytochrome P450 2C19 (Homo sapiens, UniProt P33261). The experiment in a line: Inhibition of cytochrome P450 2C19 in human liver microsomes up to 10 uM. The data set is classed as ADME, Microsome. The procedure, abridged:
as §5

Data set [17] in a line: Inhibition of haTRAP-induced platelet aggregation in cynomolgus monkey at 1 mg/kg after 24 hr. Particulars: Macaca fascicularis. The data set is classed as functional. The method, boiled down:
as §2

The subject of data set [18] is Platelet. The experiment in a line: Inhibition of ADP-induced human platelet aggregation. The data set is classed as functional, cell-based. The procedure, abridged: as §4
For the next data set, the species on record is Homo sapiens. In words: Effect on elevation of calcium level in human CASMC. The data set is classed as functional. The procedure, abridged: as §3

For orientation: IC50 means the point on the concentration scale where inhibition reaches its midpoint. As a reminder, the AUC(0-t) is the area under the concentration-time curve up to a stated or last time point. For orientation: solubility means how much of the substance goes into solution per volume. One may read the AUC as concentration integrated over time. Broadly, the Cmax is the peak of the concentration-time curve. Broadly, the Ki is a dissociation constant, usually derived from enzyme kinetics or from competition with a known ligand. As usually defined, the bioavailability is dose-corrected exposure relative to a reference, in per cent. As a reminder, the inhibition in vivo is the drop in the measured response relative to a control, in per cent.

Values after ≈ are worked out from the molar mass of the structure shown. Active and inactive are the calls of the source. No cut-off for these calls is given here.

Sequence of Cytochrome P450 2C19 (P33261 whole entry): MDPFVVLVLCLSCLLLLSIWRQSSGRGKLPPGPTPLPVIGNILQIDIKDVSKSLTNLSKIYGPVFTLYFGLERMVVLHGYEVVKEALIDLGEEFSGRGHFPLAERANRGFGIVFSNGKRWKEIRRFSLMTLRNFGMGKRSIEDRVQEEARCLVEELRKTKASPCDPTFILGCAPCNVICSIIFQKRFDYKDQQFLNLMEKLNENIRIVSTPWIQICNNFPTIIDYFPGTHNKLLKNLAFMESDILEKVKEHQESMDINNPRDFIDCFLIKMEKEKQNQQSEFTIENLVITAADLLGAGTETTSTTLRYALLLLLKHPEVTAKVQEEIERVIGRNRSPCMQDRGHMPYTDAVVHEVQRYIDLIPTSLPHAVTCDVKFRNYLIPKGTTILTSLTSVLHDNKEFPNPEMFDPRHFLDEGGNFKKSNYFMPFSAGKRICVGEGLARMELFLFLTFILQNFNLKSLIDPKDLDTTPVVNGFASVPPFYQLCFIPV
Sequence of Cytochrome P450 3A4 (P08684 whole entry): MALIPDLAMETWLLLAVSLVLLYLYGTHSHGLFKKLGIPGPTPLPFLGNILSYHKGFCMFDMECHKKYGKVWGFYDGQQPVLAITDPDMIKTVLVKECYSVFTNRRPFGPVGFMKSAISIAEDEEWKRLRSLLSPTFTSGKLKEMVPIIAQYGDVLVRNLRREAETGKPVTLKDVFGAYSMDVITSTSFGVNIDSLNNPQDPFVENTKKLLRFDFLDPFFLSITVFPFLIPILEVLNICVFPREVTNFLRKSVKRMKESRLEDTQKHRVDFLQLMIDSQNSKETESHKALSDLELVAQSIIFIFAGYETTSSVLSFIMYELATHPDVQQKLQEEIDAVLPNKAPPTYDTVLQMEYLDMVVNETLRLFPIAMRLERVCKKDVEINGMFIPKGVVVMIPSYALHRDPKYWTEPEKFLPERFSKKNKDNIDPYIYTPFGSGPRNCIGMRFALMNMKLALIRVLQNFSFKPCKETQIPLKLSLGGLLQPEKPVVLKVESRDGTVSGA
Sequence of Cytochrome P450 2C9 (P11712 whole entry): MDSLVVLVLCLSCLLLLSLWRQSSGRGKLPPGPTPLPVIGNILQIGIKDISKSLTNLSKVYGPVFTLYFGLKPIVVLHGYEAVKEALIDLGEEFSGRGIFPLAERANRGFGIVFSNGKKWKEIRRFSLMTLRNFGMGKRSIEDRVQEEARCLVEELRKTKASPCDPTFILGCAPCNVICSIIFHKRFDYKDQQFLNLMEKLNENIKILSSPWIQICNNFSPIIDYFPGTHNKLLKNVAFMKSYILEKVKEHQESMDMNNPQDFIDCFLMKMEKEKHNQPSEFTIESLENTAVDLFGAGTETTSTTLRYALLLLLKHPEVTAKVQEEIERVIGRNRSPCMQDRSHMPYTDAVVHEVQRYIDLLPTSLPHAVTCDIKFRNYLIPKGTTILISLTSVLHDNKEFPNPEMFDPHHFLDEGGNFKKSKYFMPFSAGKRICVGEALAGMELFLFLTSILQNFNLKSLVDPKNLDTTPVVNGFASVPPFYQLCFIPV

In data set [1], `Cc1cccc(-c2ccc(/C=C/[C@H]3[C@@H]4CCC(F)(F)C[C@H]4C[C@H]4C(=O)O[C@H](C)[C@@H]34)nc2)c1` returned an IC50 of 80 nM.

`Cc1ccccc1-c1ccc(/C=C/[C@H]2[C@@H]3CC[C@@H](O)C[C@H]3C[C@H]3C(=O)O[C@H](C)[C@@H]23)nc1` gave an IC50 in [1] of 70 nM.

In data set [1], `C[C@H]1OC(=O)[C@@H]2C[C@@H]3CC(F)(F)CC[C@H]3[C@H](/C=C/c3ccc(-c4cccc(F)c4)cn3)[C@H]12` gave an IC50 of 15 nM.

In data set [1], `C[C@H]1OC(=O)[C@@H]2C[C@@H]3C[C@H](O)CC[C@H]3[C@H](/C=C/c3ccc(-c4ccc(F)cc4)cn3)[C@H]12` yielded an IC50 of 829 nM.

In data set [1], `C[C@H]1OC(=O)[C@@H]2C[C@@H]3C[C@H](O)CC[C@H]3[C@H](/C=C/c3ccc(-c4cc(Cl)ccc4Cl)cn3)[C@H]12` returned an IC50 of 97 nM.

Compound `C[C@H]1OC(=O)[C@@H]2C[C@@H]3CC(F)(F)CC[C@H]3[C@H](/C=C/c3ccc(-c4cccc(C(F)(F)F)c4)cn3)[C@H]12` registered an IC50 in data set [1] of 37 nM. Further, the AUC(0-t) at 6 h in [2] was found to be 1200 ng·h/mL. Also, the concentration in solution in data set [3] (solubility) was 5 µM (≈ 2.46 µg/mL).

In turn, `C[C@H]1OC(=O)[C@@H]2C[C@@H]3C[C@H](O)CC[C@H]3[C@H](/C=C/c3ccc(-c4cccc(Cl)c4)cn3)[C@H]12` had an IC50 in [1] of 38.5 nM.

`C[C@H]1OC(=O)[C@@H]2C[C@@H]3C[C@@H](O)CC[C@H]3[C@H](/C=C/c3ccc(-c4cccc(C(F)(F)F)c4)cn3)[C@H]12` yielded an IC50 in data set [1] of 23 nM. Moreover, the AUC(0-t) at 24 h worked out at 18000 ng·h/mL in data set [4] and 73 ng·h/mL in [8]. Also, the AUC at 24 h in data set [5] was 81000 ng·h/mL. Moreover, the Cmax is 11000 ng/mL in data set [6] and 47000 ng/mL in data set [7]. The AUC(0-t) at 6 h in data set [9] stood at 3150 ng·h/mL. Also, the outcome in the data set on Platelet [10] was Active.

Consider `Cc1cccc(-c2ccc(/C=C/[C@H]3[C@@H]4CC[C@@H](O)C[C@H]4C[C@H]4C(=O)O[C@H](C)[C@@H]34)nc2)c1`, for which, in data set [1], the IC50 worked out at 147 nM.

In [1], `C[C@H]1OC(=O)[C@@H]2C[C@@H]3C[C@H](O)CC[C@H]3[C@H](/C=C/c3ccc(-c4cccc(Cl)c4Cl)cn3)[C@H]12` came in with an IC50 of 16.5 nM.

In the case of `C[C@H]1OC(=O)[C@@H]2C[C@@H]3C[C@H](O)CC[C@H]3[C@H](/C=C/c3ccc(-c4cccc(C(F)(F)F)c4)cn3)[C@H]12`, the outcome in the data set with Platelet [11] and in the data set on Platelet [10] was Active. For the same compound, the Ki came to 85 nM in data set [12], 22 nM in data set [13] and 11 nM in data set [1]. The IC50 in data set [14] was 60 nM; in [1] it was 17 nM. Further, the Fa in data set [15] was 92%. Moreover, the bioavailability in data set [16] stood at 89%. In addition, the Activity entry at Cytochrome P450 2D6, on Cytochrome P450 3A4, at Cytochrome P450 2C9 and on Cytochrome P450 2C19 was “Not Active” in each case. The AUC(0-t) at 24 h was 93000 ng·h/mL in data set [4] and 3060 ng·h/mL in data set [8]. Further, the AUC at 24 h in data set [5] came to 41000 ng·h/mL. The Cmax in data set [6] was determined as 58000 ng/mL; in data set [7], 25000 ng/mL. Besides, in data set [9], the AUC(0-t) at 6 h came to 6130 ng·h/mL. In [17], at 1 mg/kg the inhibition in vivo was 60%. Also, the result in the data set with Platelet [18] and in the data set filed under Homo sapiens was inactive.

For the compound `C[C@H]1OC(=O)[C@@H]2C[C@H]3[C@@H](CCCC3(F)F)[C@H](/C=C/c3ccc(-c4cccc(C(F)(F)F)c4)cn3)[C@H]12`, the IC50 in data set [1] came out at 53 nM. In addition, in data set [2], the AUC(0-t) at 6 h was determined as 1200 ng·h/mL. In [3], this compound had a solubility of 5 µM (≈ 2.46 µg/mL).
